For assay [1], the species on record is Rattus norvegicus. Put plainly: Ability to inhibit the release of extravasated dye in the rat peritoneal fluids by 50%. Format: functional, organism-based. In outline:
(§1)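 Rats sensitized ip with 2 mL of 1:5 rat antiserum in isotonic saline. 2 h later, 0.3 mL 5% Pontamine Sky Blue given iv, then after 30 s ip challenge with 5 mL Tyrode (heparin 50 μg/mL, ovalbumin 0.4 mg/mL). Compound ip in 1 mL saline 30 s before antigen; dose expressed as concentration in the 6 mL injected. Peritoneal fluid collected 5 min post-challenge.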

Assay [2] is filed under the species Rattus norvegicus. Description: Ability to inhibit the release of histamine in the rat peritoneal fluids by 50%. Format: functional, organism-based. In a few lines: as §1
The target of a further assay is Histamine H1 receptor (Cavia porcellus, UniProt P31389). Put plainly: H1-antihistamine activity on guinea pig ileum. Format: functional, tissue-based. Conditions: read-out: pA2 (converted). In outline:
(§2)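 Isolated guinea pig ileum under about 1 g tension, isotonic recording, histamine contractions. Method a: histamine curves repeated at rising antagonist levels in Tyrode; pA2 from a Schild plot of log(CR−1). Methods b/c: antagonist given 10 min (b) or 30 s (c) before double the ~50%-response histamine dose.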

In assay [3] the target is Histamine H1 receptor (Cavia porcellus) (UniProt P31389). Put plainly: H1-antihistamine activity on guinea pig ileum; Inactive. Format: functional, tissue-based. In a few lines: as §2

Active and inactive are the calls of the source. The rule behind the calls is not given here. Where only a bound is given, the exact number is not on record here.

Chain of Histamine H1 receptor (P31389 whole entry): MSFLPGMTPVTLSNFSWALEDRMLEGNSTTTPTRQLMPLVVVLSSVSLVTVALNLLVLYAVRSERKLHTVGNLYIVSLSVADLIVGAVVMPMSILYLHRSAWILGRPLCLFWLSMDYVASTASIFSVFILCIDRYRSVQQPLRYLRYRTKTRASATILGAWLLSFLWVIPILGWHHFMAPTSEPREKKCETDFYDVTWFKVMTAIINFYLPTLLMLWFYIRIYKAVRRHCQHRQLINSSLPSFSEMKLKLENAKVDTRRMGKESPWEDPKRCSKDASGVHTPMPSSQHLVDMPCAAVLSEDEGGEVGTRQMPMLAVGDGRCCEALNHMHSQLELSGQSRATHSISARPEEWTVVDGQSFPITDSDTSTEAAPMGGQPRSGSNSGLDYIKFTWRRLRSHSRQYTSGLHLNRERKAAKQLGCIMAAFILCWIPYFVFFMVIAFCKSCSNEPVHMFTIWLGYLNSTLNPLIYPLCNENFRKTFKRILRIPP
Chain of Histamine H1 receptor (Cavia porcellus) (P31389 whole entry): as above

One may read the IC50 as the concentration that gives 50% inhibition. Low readings indicate greater potency, high ones weaker potency. `O=c1oc2cc(OCCCN3CCN(Cc4ccc(Cl)cc4)CC3)ccc2c(O)c1[N+](=O)[O-]`: the 50% inhibitory concentration (IC50) in the assay filed under Rattus norvegicus [1] was determined as 5.8 µM; in the assay listed under Rattus norvegicus [2], 1.9 µM. Besides, the Kb at Histamine H1 receptor was 0.001 µM.
In turn, `O=c1oc2cc(OCCN3CCN(Cc4ccc(Cl)cc4)CC3)ccc2c(O)c1[N+](=O)[O-]` came in with a half-inhibitory concentration (IC50) in the assay filed under Rattus norvegicus [1] of 100 µM. Further, at Histamine H1 receptor, the Kb was 0.158 µM.
With `CN1CCN(CCCOc2ccc3c(O)c([N+](=O)[O-])c(=O)oc3c2)CC1`, the concentration for half-maximal inhibition (IC50) in the assay listed under Rattus norvegicus [1] is 13 µM; in the assay listed under Rattus norvegicus [2] it was < 2 µM. Also, the Kb on Histamine H1 receptor is 100 µM.
For the compound `O=c1oc2cc(OCC(O)CN3CCN(Cc4ccc(Cl)cc4)CC3)ccc2c(O)c1[N+](=O)[O-]` (stereo not drawn), the figures for the concentration for half-maximal inhibition (IC50) in the assay filed under Rattus norvegicus [1] and in the assay filed under Rattus norvegicus [2] were 20 µM and < 2 µM, respectively.
Regarding `O=c1oc2cc(OCCCN3CCN(Cc4ccccc4)CC3)ccc2c(O)c1[N+](=O)[O-]`, the values for the IC50 in the assay listed under Rattus norvegicus [1] and in the assay filed under Rattus norvegicus [2] were > 200 µM and 28 µM, respectively.
Regarding `O=C(O)c1cc(=O)c2c(OCC(O)COc3cccc4oc(C(=O)O)cc(=O)c34)cccc2o1` [CROMOLYN SODIUM], the values for the IC50 in the assay filed under Rattus norvegicus [1] and in the assay filed under Rattus norvegicus [2] were 5.8 µM and 0.74 µM, respectively. The pA2 result in assay [3] is “inactive”.
Consider `COc1ccc(CN(CCN(C)C)c2ccccn2)cc1` [PYRILAMINE], for which the figures for the IC50 in the assay filed under Rattus norvegicus [1] and in the assay filed under Rattus norvegicus [2] were 29 µM and > 200 µM, respectively.
For `CN1CCC(=C2c3ccccc3CC(=O)c3sccc32)CC1` [KETOTIFEN] the same measures were 9.1 µM and > 200 µM.
As for `CCCc1c(OCC(O)CN2CCN(Cc3ccc(Cl)cc3)CC2)ccc2c(O)c([N+](=O)[O-])c(=O)oc12` (stereo not drawn), the concentration for half-maximal inhibition (IC50) in the assay listed under Rattus norvegicus [1] turned out to be 16 µM; in the assay filed under Rattus norvegicus [2], 2.6 µM.
Consider `O=c1oc2cc(CN3CCN(Cc4ccc(Cl)cc4)CC3)ccc2c(O)c1[N+](=O)[O-]`, for which the IC50 turned out to be 83 µM in the assay listed under Rattus norvegicus [1] and 14 µM in the assay filed under Rattus norvegicus [2].

The record behind these values is ChEMBL document CHEMBL1122518, “N-benzylpiperazino derivatives of 3-nitro-4-hydroxycoumarin with H1 antihistamine and mast cell stabilizing properties” (J Med Chem, 1984).
